Drawing on ChEMBL document CHEMBL1146219, “Synthesis and evaluation of novel radioiodinated benzamides for malignant melanoma” (J Med Chem, 2007), this text covers Ki and logD for four compounds.

Broadly, the Ki is the equilibrium dissociation constant of an inhibitor or competing ligand from its target. A low value points to tighter binding. What is called logD is the decadic logarithm of the distribution of all forms, ionised or not, between an organic phase and buffer at a given pH. A lower logD goes with a more hydrophilic compound.

In data set [1] the target is Sigma non-opioid intracellular receptor 1 (Cavia porcellus, UniProt Q60492). Briefly: Displacement of [3H](+)-pentazocine from sigma 1 receptor in guinea pig brain membrane. Format: cell membranes. In short, it runs like this: (§1)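 Guinea pig brain membranes, incubated in duplicate for 2 h at 25 °C in Tris-HCl pH 8.0. Benzamide 10⁻¹⁰ to […] against 2 nM [³H]-(+)-pentazocine (σ₁) or 2 nM [³H]DTG plus 100 nM (+)-pentazocine (σ₂). Nonspecific binding defined with 1 µM haloperidol. GF/B filtration, bound activity by β-scintillation counting, giving IC50 then Ki. Full curves run only where 10⁻⁵ M inhibited >90%.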
On the technique in general: Loss of bound radioactivity is the signal in a displacement assay; it reports binding, not function.

Data set [2] is described as follows: Displacement of [3H]DTG from sigma 2 receptor in guinea pig brain membrane. Format: cell membranes, Cavia porcellus. In short, it runs like this:
as §1

A short description of data set [3]: Lipophilicity, log P at pH 7.5. Format: physicochemical. The settings on record: buffer.

Bounds are passed on as bounds.

Sigma non-opioid intracellular receptor 1, sequence (Q60492 whole entry): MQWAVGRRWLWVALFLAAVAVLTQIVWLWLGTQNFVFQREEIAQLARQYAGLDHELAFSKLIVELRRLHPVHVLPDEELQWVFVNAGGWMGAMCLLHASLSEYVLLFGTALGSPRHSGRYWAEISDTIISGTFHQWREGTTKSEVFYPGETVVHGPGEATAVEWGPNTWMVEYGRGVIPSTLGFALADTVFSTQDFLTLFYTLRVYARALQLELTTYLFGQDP

For the compound `COc1cc(NC(C)=O)c(I)cc1C(=O)NCCCCN(C)C(C)C`, the inhibitory constant (Ki) in data set [1] is 5.2 µM; in data set [2], 5.4 µM. This compound came in with a logD in data set [3] of 0.75.
`CCN(CC)CCNC(=O)c1cc(I)c(NS(C)(=O)=O)cc1OC`: the Ki turned out to be 0.8 µM in data set [1] and 45 µM in data set [2]. The compound further came in with a logD in data set [3] of 0.82.
With `CCN(CC)CCNC(=O)c1cc(I)c(NC(C)=O)cc1OC`, the results for the Ki in data set [1] and in data set [2] were 1.65 µM and over 100 µM, respectively. The same compound showed a logD in data set [3] of 1.54.
Take `CCN(CC)CCNC(=O)c1cc(I)c(NS(=O)(=O)c2ccc(C)cc2)cc1OC`: the inhibition constant Ki in data set [1] was 0.65 µM; in data set [2], over 100 µM. For the same compound, the logD in data set [3] amounted to 1.95.
